{"source": "ChEMBL document CHEMBL4602702", "about": "“Red-Emitting Dibenzodiazepinone Derivatives as Fluorescent Dualsteric Probes for the Muscarinic Acetylcholine M2 Receptor” (J Med Chem, 2020)", "key": {"[1]": {"molecular_target": "T1, Muscarinic acetylcholine receptor M2 (Homo sapiens, UniProt P08172)", "T1 sequence (P08172 whole entry)": "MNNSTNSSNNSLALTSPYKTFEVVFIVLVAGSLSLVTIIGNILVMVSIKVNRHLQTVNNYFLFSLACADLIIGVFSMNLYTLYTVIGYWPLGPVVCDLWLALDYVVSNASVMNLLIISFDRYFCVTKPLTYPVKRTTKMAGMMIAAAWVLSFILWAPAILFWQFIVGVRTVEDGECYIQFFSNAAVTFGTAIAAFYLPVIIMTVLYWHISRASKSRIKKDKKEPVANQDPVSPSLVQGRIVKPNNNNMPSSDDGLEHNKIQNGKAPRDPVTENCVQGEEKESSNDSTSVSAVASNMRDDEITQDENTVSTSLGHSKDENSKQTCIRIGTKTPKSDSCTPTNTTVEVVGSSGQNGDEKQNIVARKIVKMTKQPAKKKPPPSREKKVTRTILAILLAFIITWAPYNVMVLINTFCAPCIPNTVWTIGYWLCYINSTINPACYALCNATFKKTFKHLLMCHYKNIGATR", "assay": "(§1) Displacement of 4-(2-((1E,3E)-5-((E)-3,3-Dimethyl-1-(6-oxo-6-((2-(4-(4-(1-(2-oxo-2-(11-oxo-10,11-dihydro-5H-dibenzo[b,e][1,4]diazepin-5-yl)ethyl)piperidin-4-yl)butyl)piperazin-1-yl)ethyl)amino)hexyl)-5-sulfoindolin-2-ylidene)penta-1,3-dien-1-yl)-3,3-dimethyl-3H-indol-1-ium-1-yl)butane-1-sulfonate Bis(hydrotrifluoroacetate) fluorescent tracer from human muscarinic M2 receptor expressed in […] cells measured after 60 mins by Hoechst H33342 dye based confocal plate reader assay", "assay_type": "cell-based"}, "[2]": {"molecular_target": "T1, Muscarinic acetylcholine receptor M2", "assay": "(§2) Displacement of 4-(2-((1E,3E)-5-((E)-1-(6-((3,5-Bis((2-(3-(1-(4-(1-(2-oxo-2-(11-oxo-10,11-dihydro-5H-dibenzo[b,e][1,4]diazepin-5-yl)ethyl)piperidin-4-yl)butyl)-1H-imidazol-4-yl)propanamido)ethyl)carbamoyl)benzyl)amino)-6-oxohexyl)-3,3-dimethyl-5-sulfoindolin-2-ylidene)penta-1,3-dien-1-yl)-3,3-dimethyl-3H-indol-1-ium-1-yl)butane-1-sulfonate Tris(hydrotrifluoroacetate) fluorescent tracer from human muscarinic M2 receptor expressed in […] cells measured after 60 mins by Hoechst H33342 dye based confocal plate reader assay", "assay_type": "cell-based"}, "[3]": {"molecular_target": "T1, Muscarinic acetylcholine receptor M2", "assay": "(§3) Displacement of 4-(2-((1E,3E)-5-((E)-3,3-Dimethyl-1-(6-oxo-6-((2-(3-(1-(4-(1-(2-oxo-2-(11-oxo-10,11-dihydro-5H-dibenzo[b,e][1,4]diazepin-5-yl)ethyl)piperidin-4-yl)butyl)-1H-imidazol-4-yl)propanamido)ethyl)-amino)hexyl)-5-sulfoindolin-2-ylidene)penta-1,3-dien-1-yl)-3,3-dimethyl-3H-indol-1-ium-1-yl)butane-1-sulfonateHydrotrifluoroacetate fluorescent tracer from human muscarinic M2 receptor expressed in […] cells measured after 60 mins by Hoechst H33342 dye based confocal plate reader assay", "assay_type": "cell-based"}, "[4]": {"molecular_target": "T2, Muscarinic acetylcholine receptor M1 (Homo sapiens, UniProt P11229)", "T2 sequence (P11229 whole entry)": "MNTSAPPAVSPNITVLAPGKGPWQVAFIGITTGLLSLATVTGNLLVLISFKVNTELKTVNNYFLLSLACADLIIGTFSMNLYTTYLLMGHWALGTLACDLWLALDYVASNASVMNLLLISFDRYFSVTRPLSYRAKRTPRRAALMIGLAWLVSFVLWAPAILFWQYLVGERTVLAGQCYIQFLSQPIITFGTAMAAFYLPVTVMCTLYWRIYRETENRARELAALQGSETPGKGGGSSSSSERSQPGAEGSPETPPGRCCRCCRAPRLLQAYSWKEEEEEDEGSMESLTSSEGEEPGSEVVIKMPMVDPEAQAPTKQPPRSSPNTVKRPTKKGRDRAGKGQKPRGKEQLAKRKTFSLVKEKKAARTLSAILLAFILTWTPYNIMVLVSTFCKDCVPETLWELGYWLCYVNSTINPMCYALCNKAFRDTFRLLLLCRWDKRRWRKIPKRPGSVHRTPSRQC", "assay": "Displacement of [3H]-QNB from truncated EGFP-fused human muscarinic M1 receptor expressed in HEK293 cells by […]", "assay_type": "cell-based"}, "[5]": {"molecular_target": "Muscarinic acetylcholine receptor M2 (Homo sapiens) (UniProt P08172)", "assay": "Displacement of [3H]-UR-SK259 human muscarinic M2 receptor"}, "[6]": {"molecular_target": "T1, Muscarinic acetylcholine receptor M2", "assay": "as §2, with “cells” for “cells measured after 60 mins”, “competition binding” for “Hoechst H33342 dye based confocal plate reader”", "assay_type": "cell-based", "details": "read-out: pA2 (converted)", "procedure,_shortened": "(§4)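 High-content imaging competition binding at intact CHO-hM2R cells against fluorescent tracer at 10 nM. Separately, flow cytometry competition with the fluorescent tracer at 1 nM at live cells. Four-parameter logistic fits; mean ± SEM of at least two experiments in duplicate.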"}, "[7]": {"molecular_target": "T1, Muscarinic acetylcholine receptor M2", "assay": "as §1, with “cells” for “cells measured after 60 mins”, “competition binding” for “Hoechst H33342 dye based confocal plate reader”", "assay_type": "cell-based", "details": "read-out: pA2 (converted)", "procedure,_shortened": "as §4"}, "[8]": {"molecular_target": "T1, Muscarinic acetylcholine receptor M2", "assay": "as §3, with “cells” for “cells measured after 60 mins”, “competition binding” for “Hoechst H33342 dye based confocal plate reader”", "assay_type": "cell-based", "details": "read-out: pA2 (converted)", "procedure,_shortened": "as §4"}, "[9]": {"molecular_target": "T1, Muscarinic acetylcholine receptor M2", "assay": "as §1, with “cells” for “cells measured after 60 mins”, “FACSCalibur flow cytometry” for “Hoechst H33342 dye based confocal plate reader assay”", "assay_type": "cell-based"}, "[10]": {"molecular_target": "T3, Muscarinic acetylcholine receptor M1 (Homo sapiens) (UniProt P11229)", "T3 sequence (whole entry)": "T2 sequence (P11229 whole entry)", "assay": "Displacement of [3H]-NMS from human muscarinic M1 receptor expressed in CHO cells by scintillation counting method", "assay_type": "cell-based"}, "[11]": {"molecular_target": "T4, Muscarinic acetylcholine receptor M2 (Homo sapiens) (UniProt P08172)", "T4 sequence (whole entry)": "T1 sequence (P08172 whole entry)", "assay": "Displacement of [3h]-NMS from human muscarinic M2 receptor expressed in CHO cells by radioligand binding assay", "assay_type": "cell-based"}}}
{"smiles": "O=C1CCCN1CC#CCN1CCCC1", "note": "[OXOTREMORINE]", "values": [{"measurement": "Ki", "setting": "[1]", "result": 851, "unit": "nM"}, {"measurement": "Ki", "setting": "[2]", "result": 1780, "unit": "nM"}, {"measurement": "Ki", "setting": "[3]", "result": 1020, "unit": "nM"}]}
{"smiles": "O=C(CCC1=[N+]2C(=Cc3ccc(-c4cccs4)n3[B-]2(F)F)C=C1)NCCOCCOCCOCCOCCOCCOCCCN1CCN(CC(=O)N2c3ccccc3C(=O)Nc3cccnc32)CC1", "values": [{"measurement": "Ki", "setting": "[4]", "result": 8.91, "unit": "nM"}]}
{"smiles": "CCC(=O)NCc1cc(C(=O)NCCN2CCC(N3CCC(n4c(=O)[nH]c5ccccc54)CC3)CC2)cc(C(=O)NCCN2CCN(CCCCC3CCN(CC(=O)N4c5ccccc5NC(=O)c5ccccc54)CC3)CC2)c1", "values": [{"measurement": "Kd", "setting": "[5]", "result": 0.813, "unit": "nM"}]}
{"smiles": "C[N+](C)(CCCCCC[N+](C)(C)CCCN1C(=O)c2ccccc2C1=O)CCCN1C(=O)c2ccccc2C1=O", "values": [{"measurement": "Ki", "setting": "[1]", "result": 1410, "unit": "nM"}, {"measurement": "Kb", "setting": "[6]", "result": 200, "unit": "nM"}, {"measurement": "Kb", "setting": "[7]", "result": 148, "unit": "nM"}, {"measurement": "Ki", "setting": "[2]", "result": 851, "unit": "nM"}, {"measurement": "Kb", "setting": "[8]", "result": 457, "unit": "nM"}, {"measurement": "Ki", "setting": "[3]", "result": 646, "unit": "nM"}, {"measurement": "Ki", "setting": "[9]", "result": 407, "unit": "nM"}]}
{"smiles": "Cc1scc2c1N(C(=O)CN1CCN(CCCCCCCCCCNC(=O)Cc3ccc4c(c3)C(C)(C)C3=C5C=C6C7=[N+](CCC6OC5CCN34)c3ccc(S(=O)(=O)[O-])cc3C7(C)C)CC1)c1ccccc1NC2=O", "note": "(centres undefined)", "values": [{"measurement": "pK", "setting": "[10]", "result": 10.5}, {"measurement": "pK", "setting": "[11]", "result": 10.3}]}
